Converted amounts (≈) assume the structure as drawn.
Columns and labels:
Type in all cases: functional
[1] = test system: Vesicular stomatitis virus; assay: Inhibition of Vesicular stomatitis virus induced cytopathicity in BALB/3T3 cells.; settings: in Mus musculus
Outline: (§1)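 Vesicular stomatitis virus was inoculated at 100 CCID50 (100× the dose infecting 50% of cells) in each cell type: human embryonic skin-muscle fibroblasts, LR-strain trisomy-21 fibroblasts, HEp-2, CV-1, BS-C-1, Balb/3T3, RK13, human kidney, HeLa and Vero. CPE was read at 1–2 days in every cell type, once complete in untreated infected controls. The MIC is the concentration giving a 50% reduction in cytopathogenicity.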

[2] = test system: Vesicular stomatitis virus; assay: Inhibition of Vesicular stomatitis virus induced cytopathicity in BS-C-1 cells.; outline: as §1
[3] = test system: Vesicular stomatitis virus; assay: Inhibition of Vesicular stomatitis virus induced cytopathicity in CV-1 cells.; outline: as §1
[4] = test system: Vesicular stomatitis virus; assay: Inhibition of Vesicular stomatitis virus induced cytopathicity in E6SM cells.; outline: as §1
[5] = test system: HK; assay: Minimum inhibitory concentration which is required to reduce virus-induced cytopathogenicity by 50% against Vesicular stomatitis virus in human kidney,; outline: as §1
[6] = test system: Vesicular stomatitis virus; assay: Inhibition of Vesicular stomatitis virus induced cytopathicity in HEp-2 cells.; outline: as §1
[7] = test system: Coxsackievirus B4; assay: Inhibition of Coxsackie B4 virus induced cytopathicity in HeLa cells.; settings: Enterovirus B
[8] = test system: Vesicular stomatitis virus; assay: Inhibition of Vesicular stomatitis virus induced cytopathicity in HeLa cells.; outline: as §1
[9] = test system: HeLa; assay: Cytotoxic concentration against HeLa cells.; settings: Homo sapiens
Outline: (§2)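 Uninfected cells were incubated with compound for the same duration as the matching antiviral assay. The minimum cytotoxic concentration is the lowest one causing a microscopically detectable change in normal cell morphology.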

[10] = test system: PRK; assay: Cytotoxic concentration against PRK cells.; settings: Oryctolagus cuniculus; outline: as §2
[11] = test system: Human alphaherpesvirus 1; assay: Inhibition of HSV-1 induced cytopathicity in PRK cells.
[12] = test system: Vaccinia virus; assay: Inhibition of Vaccinia virus induced cytopathicity in PRK cells.; settings: Orthopoxvirus vaccinia
[13] = test system: Vesicular stomatitis virus; assay: Inhibition of Vesicular stomatitis virus induced cytopathicity in PRK cells.
[14] = species: Oryctolagus cuniculus; assay: Inhibitory effects on DNA, RNA, and Protein synthesis in rabbit kidney cells was evaluated for incorporation of [4,5-3H]leucine; settings: read-out: ID50 (the source's name)
[15] = species: Oryctolagus cuniculus; assay: Inhibitory effects on DNA, RNA, and Protein synthesis in rabbit kidney cells was evaluated for incorporation of [5-3H]-Urd; settings: read-out: ID50 (the source's name)
[16] = test system: Vesicular stomatitis virus; assay: Inhibition of Vesicular stomatitis virus induced cytopathicity in RK13 cells.; outline: as §1
[17] = test system: Vesicular stomatitis virus; assay: Inhibition of Vesicular stomatitis virus induced cytopathicity in T-21 cells.; outline: as §1
[18] = test system: Vero; assay: Cytotoxic concentration against Vero cells.; settings: Chlorocebus sabaeus; outline: as §2
[19] = test system: Sindbis virus; assay: Inhibition of Sindbis virus induced cytopathicity in vero cells.
[20] = test system: Vesicular stomatitis virus; assay: Inhibition of Vesicular stomatitis virus induced cytopathicity in Vero cells.; outline: as §1
[21] = test system: Measles morbillivirus; assay: Inhibition of Measles virus induced cytopathicity in vero cells.
[22] = test system: Human respirovirus 3; assay: Inhibition of parainfluenza virus-3 induced cytopathicity in vero cells.
[23] = test system: Mammalian orthoreovirus 1; assay: Inhibition of Reo virus-1 induced cytopathicity in vero cells.
[24] = test system: Poliovirus 1; assay: Inhibition of polio virus 1 induced cytopathicity in HeLa cells.; settings: Enterovirus C
[25] = species: Oryctolagus cuniculus; assay: Inhibitory effects on DNA, RNA, and Protein synthesis in rabbit kidney cells was evaluated for incorporation of [methyl-3H]dThd]; settings: read-out: ID50 (the source's name)

Row | Compound | MIC [1] | MIC [2] | MIC [3] | MIC [4] | MIC [5] | MIC [6] | MIC [7] | MIC [8] | MCC [9] | MCC [10] | MIC [11] | MIC [12] | MIC [13] | MIC [16] | MIC [17] | MCC [18] | MIC [19] | MIC [20] | MIC [21] | MIC [22] | also measured
1 | CCCCCOC(=O)C(O)Cn1cnc2c(N)ncnc21 (stereo unspecified) | > 200 µg/mL | 100 µg/mL (≈ 341 µM) | 300 µg/mL (≈ 1020 µM) | 3 µg/mL (≈ 10.2 µM) | 20 µg/mL (≈ 68.2 µM) | 2 µg/mL (≈ 6.82 µM) | > 400 µg/mL | 10 µg/mL (≈ 34.1 µM) | > 400 µg/mL | 200 µg/mL | > 200 µg/mL | 70 µg/mL (≈ 239 µM) | 10 µg/mL (≈ 34.1 µM) | 100 µg/mL (≈ 341 µM) | 1 µg/mL (≈ 3.41 µM) | 200 µg/mL | 200 µg/mL (≈ 682 µM) | 20 µg/mL (≈ 68.2 µM) | 70 µg/mL (≈ 239 µM) | 70 µg/mL (≈ 239 µM) | IC50 [14]: 215 µg/mL (≈ 733 µM); IC50 [15]: 21 µg/mL (≈ 71.6 µM); MIC [23]: 30 µg/mL (≈ 102 µM); MIC [24]: > 400 µg/mL; IC50 [25]: 151 µg/mL (≈ 515 µM)
2 | CCOC(=O)C(O)Cn1cnc2c(N)ncnc21 (stereo unspecified) | > 400 µg/mL | > 400 µg/mL | > 400 µg/mL | 7 µg/mL (≈ 27.9 µM) | 200 µg/mL (≈ 796 µM) | 7 µg/mL (≈ 27.9 µM) | > 400 µg/mL | 4 µg/mL (≈ 15.9 µM) | > 400 µg/mL | > 400 µg/mL | > 400 µg/mL | 3 µg/mL (≈ 11.9 µM) | 1 µg/mL (≈ 3.98 µM) | 2 µg/mL (≈ 7.96 µM) | 1 µg/mL (≈ 3.98 µM) | > 400 µg/mL | > 400 µg/mL | 400 µg/mL (≈ 1590 µM) | 20 µg/mL (≈ 79.6 µM) | 20 µg/mL (≈ 79.6 µM) | MIC [23]: 40 µg/mL (≈ 159 µM); MIC [24]: > 400 µg/mL
3 | Nc1ncnc2c1ncn2CC(O)C(=O)OCc1ccco1 (stereo unspecified) | > 40 µg/mL | > 40 µg/mL | > 40 µg/mL | 40 µg/mL (≈ 132 µM) | > 40 µg/mL | 4 µg/mL (≈ 13.2 µM) | > 40 µg/mL | 7 µg/mL (≈ 23.1 µM) | 40 µg/mL | 40 µg/mL | > 40 µg/mL | 10 µg/mL (≈ 33 µM) | 15 µg/mL (≈ 49.5 µM) | > 40 µg/mL | 7 µg/mL (≈ 23.1 µM) | 40 µg/mL | > 40 µg/mL | > 40 µg/mL | > 40 µg/mL | 15 µg/mL (≈ 49.5 µM) | MIC [23]: 30 µg/mL (≈ 98.9 µM); MIC [24]: > 40 µg/mL
4 | CCCOC(=O)C(O)Cn1cnc2c(N)ncnc21 (stereo unspecified) | > 400 µg/mL | 300 µg/mL (≈ 1130 µM) | > 400 µg/mL | 10 µg/mL (≈ 37.7 µM) | 200 µg/mL (≈ 754 µM) | 3 µg/mL (≈ 11.3 µM) | > 400 µg/mL | 50 µg/mL (≈ 188 µM) | > 400 µg/mL | 100 µg/mL | > 100 µg/mL | 3 µg/mL (≈ 11.3 µM) | 1 µg/mL (≈ 3.77 µM) | 2 µg/mL (≈ 7.54 µM) | 7 µg/mL (≈ 26.4 µM) | > 400 µg/mL | > 200 µg/mL | 150 µg/mL (≈ 565 µM) | 100 µg/mL (≈ 377 µM) | 100 µg/mL (≈ 377 µM) | IC50 [14]: > 400 µg/mL; IC50 [15]: 168 µg/mL (≈ 633 µM); MIC [23]: 200 µg/mL (≈ 754 µM); MIC [24]: > 400 µg/mL; IC50 [25]: > 276 µg/mL
5 | Nc1ncnc2c1ncn2CC(O)C(=O)OCCO (stereo unspecified) | > 400 µg/mL | > 400 µg/mL | > 400 µg/mL | 70 µg/mL (≈ 262 µM) | 200 µg/mL (≈ 748 µM) | 3 µg/mL (≈ 11.2 µM) | > 400 µg/mL | 70 µg/mL (≈ 262 µM) | > 400 µg/mL | > 400 µg/mL | > 400 µg/mL | 70 µg/mL (≈ 262 µM) | 30 µg/mL (≈ 112 µM) | 100 µg/mL (≈ 374 µM) | 30 µg/mL (≈ 112 µM) | > 400 µg/mL | > 400 µg/mL | 150 µg/mL (≈ 561 µM) | 30 µg/mL (≈ 112 µM) | > 200 µg/mL | IC50 [14]: > 400 µg/mL; IC50 [15]: > 400 µg/mL; MIC [23]: > 200 µg/mL; MIC [24]: > 400 µg/mL; IC50 [25]: > 314 µg/mL
6 | CC(C)OC(=O)C(O)Cn1cnc2c(N)ncnc21 (stereo unspecified) | > 400 µg/mL | > 400 µg/mL | > 400 µg/mL | 3 µg/mL (≈ 11.3 µM) | 300 µg/mL (≈ 1130 µM) | 7 µg/mL (≈ 26.4 µM) | > 400 µg/mL | 30 µg/mL (≈ 113 µM) | > 400 µg/mL | > 400 µg/mL | > 400 µg/mL | 3 µg/mL (≈ 11.3 µM) | 3 µg/mL (≈ 11.3 µM) | 1 µg/mL (≈ 3.77 µM) | 1 µg/mL (≈ 3.77 µM) | > 400 µg/mL | > 400 µg/mL | 200 µg/mL (≈ 754 µM) | 150 µg/mL (≈ 565 µM) | 70 µg/mL (≈ 264 µM) | MIC [23]: 40 µg/mL (≈ 151 µM); MIC [24]: > 400 µg/mL

Source: ChEMBL document CHEMBL1123109, “Alkyl esters of 3-adenin-9-yl-2-hydroxypropanoic acid: a new class of broad-spectrum antiviral agents” (1985)
